Data: paper PMC3314378 (Journal of Medicinal Chemistry, 2011)

Key:
CFTR = CFTR (Homo sapiens, UniProt P13569); test: Short-circuit current analysis of CFTR inhibition in CFTR-expressing FRT cells; format: cell-based
In short: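 Ussing chamber short-circuit current on CFTR-expressing FRT cell inserts under voltage clamp. Apical buffer 75 mM NaCl + 75 mM Na gluconate, basolateral 150 mM NaCl, pH 7.3, giving a transepithelial chloride gradient. Basolateral membrane permeabilized with 250 μg/mL amphotericin B. CFTR activated with forskolin (20 μM), then serial additions of increasing test compound concentrations, with current recorded continuously.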

[1] = system: 8-Br-cAMP-induced renal cyst growth in E13.5 embryonic kidneys; test: Embryonic kidney organ culture model of PKD; set-up: species or system mouse
In short: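 Mouse E13.5 metanephroi on porous culture inserts in DMEM/Ham's F-12 with L-glutamine, HEPES, insulin, transferrin, selenium, prostaglandin E, T3 and antibiotics. Kept at 37 °C in humidified CO2 for up to 8 days. Medium with 100 μM 8-Br-cAMP, with or without test compound (0, 0.1 or 1 μM), replaced every 12 h. Kidneys photographed by transmitted light at 520 nm; percentage cyst area = total cyst area / total kidney area.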

[2] = In vitro metabolic stability in hepatic microsomes; format: in vitro ADME, rat; settings: for metabolic stability in hepatic microsomes: presence of NADPH
In short: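 Test compound (5 μM) incubated at 37 °C for specified times with rat liver microsomes (1 mg protein/ml) in 100 mM potassium phosphate buffer with NADPH 0 or 1 mM. Chilled, extracted with ice-cold ethyl acetate, dried under nitrogen, redissolved in acetonitrile:water 3:1 with 0.1% formic acid. Analysed by reverse-phase C18 LC (5–95% acetonitrile gradient, 16 min) and electrospray MS, scanning 150–1500 Da.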

human wildtype CFTR = human wildtype CFTR (Homo sapiens, UniProt P13569); test: Fluorescence plate-reader assay of CFTR-mediated iodide influx; format: cell-based
Chain of human wildtype CFTR (P13569 whole entry): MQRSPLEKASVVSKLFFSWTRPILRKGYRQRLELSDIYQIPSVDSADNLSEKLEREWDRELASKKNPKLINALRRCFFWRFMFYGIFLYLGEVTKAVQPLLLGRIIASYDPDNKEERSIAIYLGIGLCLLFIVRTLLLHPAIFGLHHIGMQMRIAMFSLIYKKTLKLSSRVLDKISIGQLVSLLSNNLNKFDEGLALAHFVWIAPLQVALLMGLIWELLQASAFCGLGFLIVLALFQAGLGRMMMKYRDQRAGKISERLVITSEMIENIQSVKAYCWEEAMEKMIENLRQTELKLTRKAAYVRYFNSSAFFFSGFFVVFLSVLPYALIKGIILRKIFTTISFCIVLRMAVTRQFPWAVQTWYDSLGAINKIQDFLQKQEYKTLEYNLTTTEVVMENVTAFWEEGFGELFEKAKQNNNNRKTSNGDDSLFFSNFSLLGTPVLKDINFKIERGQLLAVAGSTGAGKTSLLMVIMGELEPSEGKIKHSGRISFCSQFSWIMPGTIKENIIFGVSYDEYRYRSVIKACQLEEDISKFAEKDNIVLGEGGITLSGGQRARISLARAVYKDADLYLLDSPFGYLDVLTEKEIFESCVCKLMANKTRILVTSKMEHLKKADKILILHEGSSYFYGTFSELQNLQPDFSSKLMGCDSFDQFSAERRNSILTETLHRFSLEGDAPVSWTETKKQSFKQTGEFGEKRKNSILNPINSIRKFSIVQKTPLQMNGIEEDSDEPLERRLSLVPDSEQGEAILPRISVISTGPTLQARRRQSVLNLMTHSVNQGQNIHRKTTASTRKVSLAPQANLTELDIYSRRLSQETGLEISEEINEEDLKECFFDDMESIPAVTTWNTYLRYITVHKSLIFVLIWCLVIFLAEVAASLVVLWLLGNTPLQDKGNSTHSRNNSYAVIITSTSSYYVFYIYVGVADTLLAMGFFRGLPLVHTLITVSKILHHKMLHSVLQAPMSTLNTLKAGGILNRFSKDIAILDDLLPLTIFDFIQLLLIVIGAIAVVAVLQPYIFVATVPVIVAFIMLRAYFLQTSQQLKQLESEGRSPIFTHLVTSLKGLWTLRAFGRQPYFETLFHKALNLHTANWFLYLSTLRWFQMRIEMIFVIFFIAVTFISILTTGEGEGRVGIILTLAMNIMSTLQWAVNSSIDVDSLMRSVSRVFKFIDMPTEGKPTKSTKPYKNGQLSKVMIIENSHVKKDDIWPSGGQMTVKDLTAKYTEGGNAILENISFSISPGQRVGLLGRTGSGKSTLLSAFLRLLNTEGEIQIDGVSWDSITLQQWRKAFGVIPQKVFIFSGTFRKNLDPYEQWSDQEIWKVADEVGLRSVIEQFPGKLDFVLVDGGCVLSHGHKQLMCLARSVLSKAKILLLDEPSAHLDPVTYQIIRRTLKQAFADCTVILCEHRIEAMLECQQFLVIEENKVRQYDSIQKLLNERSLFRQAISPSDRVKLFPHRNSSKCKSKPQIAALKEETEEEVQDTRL
In short: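 FRT cells co-expressing human wild-type CFTR and YFP-H148Q were plated at 20,000 cells/well in Coon's modified F12 with 10% FBS and assayed 48 h later. After PBS washes, test compound was added for 45 min, then forskolin/IBMX/apigenin cocktail for 15 min. Fluorescence was read 2 s baseline, then 10 s after adding PBS with iodide replacing 137 mM chloride. Initial iodide influx rate by non-linear regression; n=4, S.E.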

[3] = system: 8-Br-cAMP-induced renal cyst growth in E13.5 embryonic kidneys; settings: read-out: IC50 for inhibition of cyst growth; embryonic kidney culture; cited from earlier work

Chain of CFTR (P13569 whole entry): as above

With `Cn1c(=O)c2c(-c3ccccc3)n3c(c2n(C)c1=O)C(c1ccc(Br)o1)Oc1ccc(C(=O)O)cc1-3` (stereo not drawn) [Compound 42, 6-(5-Bromofuran-2-yl)-7,9-dimethyl-8,10-dioxo-11-phenyl-7,8,9,10-tetrahydro-6H-benzo[b]pyrimido [4',5':3,4]pyrrolo [1,2-d][1,4]oxazine-2-carboxylic acid] the “extent of CFTR inhibition” value (CFTR) was “fully inhibited CFTR”, the “improvement of potency for inhibition of renal cystogenesis ex vivo over 8” value [1] was greater than 5 fold and the “improvement of metabolic stability compared to 8” value ([2]; hepatic microsomes) was greater than 10 fold. The “metabolic stability in hepatic microsomes” value [2] was “excellent stability”.
For `Cn1c(=O)c2c(-c3ccccc3)n3c(c2n(C)c1=O)C(c1ccc(Br)o1)Nc1ccccc1-3` (stereo not drawn) [Compound 18], the “metabolic stability in hepatic microsomes” value [2] was “substantially more stable than 8”.
For `CCOC(=O)c1ccc2c(c1)-n1c(-c3ccccc3)c3c(=O)n(C)c(=O)n(C)c3c1C(c1ccc(Br)o1)O2` (stereo not drawn) [Compound 40, Ethyl 6-(5-Bromofuran-2-yl)-7,9-dimethyl-8,10-dioxo-11-phenyl-7,8,9,10-tetrahydro-6H-benzo[b]pyrimido [4',5':3,4]pyrrolo[1,2-d][1,4]oxazine-2-carboxylate], the “CFTR inhibition activity” value (human wildtype CFTR) was “strongly inhibited CFTR”.
In the case of `Cc1ccc(C2Nc3ccccc3-n3c(-c4ccccc4)c4c(=O)n(C)c(=O)n(C)c4c32)o1` (stereo not drawn) [Compound 8, 7,9-Dimethyl-11-phenyl-6-(5-methylfuran-2-yl)-5,6-dihydro-pyrimido-[4',5'-3,4]pyrrolo[1,2-a]quinoxaline-8,10-(7H,9H)-dione], the IC50 [3] is listed as greater than 500 nM, the “loss in hepatic microsomes in the absence of NADPH” value ([2]; absence of NADPH (data not shown)) is listed as “No loss” and the “metabolic stability in hepatic microsomes” value [2] is listed as “poor metabolic stability”.
With `Cn1c(=O)c2c(-c3ccccc3)n3c(c2n(C)c1=O)C(c1ccc(Br)o1)Oc1ccc([N+](=O)[O-])cc1-3` (stereo not drawn) [Compound 36] the “metabolic stability in hepatic microsomes” value [2] was “excellent metabolic stability”.
With `Cc1ccc(C2c3c4c(c(-c5ccccc5)n3-c3ccccc3N2C)c(=O)n(C)c(=O)n4C)o1` (stereo not drawn) [Compound 13] the “CFTR inhibition activity” value (human wildtype CFTR) was “weakly active”.
In the case of `Cn1c(=O)c2c(-c3ccccc3)n3c(c2n(C)c1=O)C(c1ccc(Br)o1)Oc1ccccc1-3` (stereo not drawn) [Compound 31], the “metabolic stability in hepatic microsomes” value [2] is reported as “better stability than 8”.
